Common to all, as to type: functional
Experiment [1] concerns Radical scavenging activity. Nature of the experiment: Antioxidant activity assessed as inhibition of DPPH free radical production at 50 ug/mL after 30 mins by spectrophotometric analysis relative to control. In short, it runs like this:
(§1)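 Test compound in methanol added to 0.004% (w/v) methanolic DPPH at a 1:4 volume ratio. Incubated 30 min at room temperature. Absorbance read against blank at 517 nm.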
(In general: The DPPH test is a chemical assay of radical scavenging.)

Experiment [2] deals with Radical scavenging activity. Briefly: Antioxidant activity assessed as inhibition of DPPH free radical production at 75 ug/mL after 30 mins by spectrophotometric analysis relative to control. In a few lines: as §1
Experiment [3] is described as follows: Antioxidant activity assessed as inhibition of nitric oxide free radical production at 50 ug/mL after 150 mins by Griess method relative to control. In short, it runs like this: (§2)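 NO generated from sodium nitroprusside (10 mM) in 0.2 M phosphate buffered saline, pH 7.4, with compound at […]. Incubated 150 min at 25 °C. An aliquot was mixed 1:1 with Griess reagent (1% sulfanilamide, 2% H3PO4, 0.1% naphthylethylenediamine dihydrochloride).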
Background: The Griess reaction detects nitrite, a stable product of nitric oxide.

Experiment [4] can be described thus: Antioxidant activity assessed as inhibition of H2O2 radical scavenging activity at 25 ug/mL by spectrophotometric analysis relative to control. In a few lines:
(§3)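 H2O2 (40 mM) prepared in phosphate buffer, pH 7.4. Compounds at […] in phosphate buffer were added to the H2O2 solution. Absorbance of the mixture was read at 230 nm, and percent H2O2 scavenging was calculated.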

In experiment [5] the test system is Radical scavenging activity. Briefly: Antioxidant activity assessed as inhibition of DPPH free radical production at 25 ug/mL after 30 mins by spectrophotometric analysis relative to control. In a few lines:
as §1

The nature of experiment [6]: Antioxidant activity assessed as inhibition of nitric oxide free radical production at 75 ug/mL after 150 mins by Griess method relative to control. In short, it runs like this: as §2
The nature of experiment [7]: Antioxidant activity assessed as inhibition of H2O2 radical scavenging activity at 75 ug/mL by spectrophotometric analysis relative to control. In a few lines:
as §3

Experiment [8] can be described thus: Antioxidant activity assessed as inhibition of H2O2 radical scavenging activity at 50 ug/mL by spectrophotometric analysis relative to control. In short, it runs like this: as §3
Experiment [9] is described as follows: Antioxidant activity assessed as inhibition of nitric oxide free radical production after 150 mins by Griess method. In a few lines:
as §2

For experiment [10], the system named is Radical scavenging activity. Briefly: Antioxidant activity assessed as inhibition of DPPH free radical production after 30 mins by spectrophotometric analysis. In a few lines: as §1
A short description of experiment [11]: Antioxidant activity assessed as inhibition of H2O2 radical scavenging activity by spectrophotometric analysis. In a few lines: as §3
The nature of experiment [12]: Antioxidant activity assessed as inhibition of H2O2 radical scavenging activity at 100 ug/mL by spectrophotometric analysis relative to control. In a few lines:
as §3

The nature of experiment [13]: Antioxidant activity assessed as inhibition of nitric oxide free radical production at 100 ug/mL after 150 mins by Griess method relative to control. In short, it runs like this:
as §2

The test system of experiment [14] is Radical scavenging activity. Briefly: Antioxidant activity assessed as inhibition of DPPH free radical production at 100 ug/mL after 30 mins by spectrophotometric analysis relative to control. In short, it runs like this: as §1
Experiment [15] is described as follows: Antioxidant activity assessed as inhibition of nitric oxide free radical production at 25 ug/mL after 150 mins by Griess method relative to control. In short, it runs like this: as §2

Values after ≈ are worked out from the molar mass of the structure shown.

`Cc1c(-c2nnc(-c3ccccc3)o2)sc2ncnc(Nc3ccc(F)c(Cl)c3)c12`: the inhibition in experiment [1] came out at 72.8%; in experiment [2], 74.9%; in experiment [3], 74.1%; in experiment [4], 60.3%; in experiment [5] it was 68.5%; in [6], 78.2%. Moreover, the inhibition in experiment [7] stood at 67.8%; in experiment [8], 63.5%; in [12], 70.9%; in [13], 82.4%; in experiment [14], 79.2%; in experiment [15], 72.9%. Besides, the values for the IC50 in experiment [9], in experiment [10] and in [11] were 17.14 µg/mL (≈ 39.1 µM), 18.25 µg/mL (≈ 41.7 µM) and 20.74 µg/mL (≈ 47.4 µM), respectively.

In general, inhibition refers to the relative decrease from the control value, in per cent. Usually IC50 stands for the concentration that gives 50% inhibition.

(Values after ChEMBL document CHEMBL2150985, “Synthesis and antioxidant activity of 1,3,4-oxadiazole tagged thieno[2,3-d]pyrimidine derivatives” (Eur J Med Chem, 2012).)
